From ChEMBL document CHEMBL2429818, “Recognition of HIV-TAR RNA using neomycin-benzimidazole conjugates” (Bioorg Med Chem Lett, 2013)
Active and inactive are the calls of the source. The calls are words filed in the database; no cut-off is given here.

Tests used:
Nucleic Acid [1] = experiment: Displacement of ethidium bromide from HIV TAR RNA by fluorescent intercalator displacement assay; format: nucleic-acid assay, Human immunodeficiency virus
In short: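 TAR RNA prebound with ethidium bromide, then titrated successively with ligand to displace the intercalator. The resulting binding isotherm was analysed for DC50, the ligand concentration displacing 50% of bound dye.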

Nucleic Acid [2] = experiment: Thermal stabilization of HIV TAR RNA assessed as change in melting temperature at 1:1 ligand to RNA ratio by UV-vis spectrophotometric analysis; format: nucleic-acid assay; conditions: Human immunodeficiency virus
Nucleic Acid [3] = experiment: Displacement of fluorescein and rhodamine-labeled TAT peptide from HIV TAR RNA by FRET assay; format: nucleic-acid assay, Human immunodeficiency virus
In short: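 Tat peptide carrying fluorescein/rhodamine FRET pair mixed 1:1 with TAR RNA (100 nM each) in 50 mM Tris, 20 mM KCl, pH 7.4. Complex titrated with ligand until fluorescence stopped changing; displacement read as loss of fluorescein emission. Isotherm fitted to a dose-response curve to give IC50, the level displacing 50% of bound peptide.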

[4] = Displacement of fluorescein-labeled REV peptide from HIV RRE RNA after 1 hr by fluorescence polarization assay; parameters: species or system Human immunodeficiency virus
Nucleic Acid [5] = experiment: Binding affinity to HIV TAR RNA at 1.6 equiv after 5 mins by circular dichroism analysis; format: nucleic-acid assay; conditions: Human immunodeficiency virus
In short: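 TAR RNA titrated serially with ligand in small increments; after each addition the complex was stirred and equilibrated 5 min before recording the CD spectrum (average of three scans). Buffer 10 mM sodium cacodylate, 0.5 mM EDTA, 100 mM KCl, pH 6.8, at 20 °C.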

| SMILES | DC50 (Nucleic Acid [1]) [nM] | ΔTm (Nucleic Acid [2]) [°C] | IC50 (Nucleic Acid [3]) [nM] | IC50 [4] [nM] | Activity (Nucleic Acid [5]) |
| --- | --- | --- | --- | --- | --- |
| CN1CCN(c2ccc3nc(-c4ccc(OCc5cn(CCCCCn6cc(CCCCc7cn(C[C@H]8O[C@@H](O[C@@H]9[C@@H](O)[C@H](N)C[C@H](N)[C@H]9O[C@H]9O[C@H](CN)[C@@H](O)[C@H](O)[C@H]9N)[C@H](O)[C@@H]8O[C@H]8O[C@@H](CN)[C@@H](O)[C@H](O)[C@H]8N)nn7)nn6)nn5)cc4)[nH]c3c2)CC1 | 150 | 2.1 | 851 | – | – |
| NC[C@@H]1O[C@H](O[C@H]2[C@@H](O)[C@H](O[C@@H]3[C@@H](O)[C@H](N)C[C@H](N)[C@H]3O[C@H]3O[C@H](CN)[C@@H](O)[C@H](O)[C@H]3N)O[C@@H]2CO)[C@H](N)[C@@H](O)[C@@H]1O [FRAMYCETIN] | – | 2 | 1470 | – | – |
| CN1CCN(c2ccc3nc(-c4ccc(OCc5cn(CCCCCCCCCCn6cc(CCCCc7cn(C[C@H]8O[C@@H](O[C@@H]9[C@@H](O)[C@H](N)C[C@H](N)[C@H]9O[C@H]9O[C@H](CN)[C@@H](O)[C@H](O)[C@H]9N)[C@H](O)[C@@H]8O[C@H]8O[C@@H](CN)[C@@H](O)[C@H](O)[C@H]8N)nn7)nn6)nn5)cc4)[nH]c3c2)CC1 | 180 | 4 | 1380 | – | – |
| CN1CCN(c2ccc3nc(-c4ccc(OCCn5cc(CCCCCCc6cn(C[C@H]7O[C@@H](O[C@@H]8[C@@H](O)[C@H](N)C[C@H](N)[C@H]8O[C@H]8O[C@H](CN)[C@@H](O)[C@H](O)[C@H]8N)[C@H](O)[C@@H]7O[C@H]7O[C@@H](CN)[C@@H](O)[C@H](O)[C@H]7N)nn6)nn5)cc4)[nH]c3c2)CC1 | 81 | 5.4 | 949 | – | – |
| CN1CCN(c2ccc3nc(-c4ccc(OCCn5cc(COCc6cn(C[C@H]7O[C@@H](O[C@@H]8[C@@H](O)[C@H](N)C[C@H](N)[C@H]8O[C@H]8O[C@H](CN)[C@@H](O)[C@H](O)[C@H]8N)[C@H](O)[C@@H]7O[C@H]7O[C@@H](CN)[C@@H](O)[C@H](O)[C@H]7N)nn6)nn5)cc4)[nH]c3c2)CC1 | 78 | 3 | 1280 | – | – |
| CN1CCN(c2ccc3nc(-c4ccc(OCCn5cc(-c6ccc(-c7cn(C[C@H]8O[C@@H](O[C@@H]9[C@@H](O)[C@H](N)C[C@H](N)[C@H]9O[C@H]9O[C@H](CN)[C@@H](O)[C@H](O)[C@H]9N)[C@H](O)[C@@H]8O[C@H]8O[C@@H](CN)[C@@H](O)[C@H](O)[C@H]8N)nn7)cc6)nn5)cc4)[nH]c3c2)CC1 | 180 | 3 | 379 | – | – |
| CN1CCN(c2ccc3nc(-c4ccc(OCCn5cc(CCc6cn(C[C@H]7O[C@@H](O[C@@H]8[C@@H](O)[C@H](N)C[C@H](N)[C@H]8O[C@H]8O[C@H](CN)[C@@H](O)[C@H](O)[C@H]8N)[C@H](O)[C@@H]7O[C@H]7O[C@@H](CN)[C@@H](O)[C@H](O)[C@H]7N)nn6)nn5)cc4)[nH]c3c2)CC1 | 83 | 3.4 | 337 | – | – |
| CN1CCN(c2ccc3nc(-c4ccc(OCc5cn(Cn6cc(CCCCc7cn(C[C@H]8O[C@@H](O[C@@H]9[C@@H](O)[C@H](N)C[C@H](N)[C@H]9O[C@H]9O[C@H](CN)[C@@H](O)[C@H](O)[C@H]9N)[C@H](O)[C@@H]8O[C@H]8O[C@@H](CN)[C@@H](O)[C@H](O)[C@H]8N)nn7)nn6)nn5)cc4)[nH]c3c2)CC1 | 184 | 2.5 | 411 | – | – |
| C#CCOc1ccc(-c2nc3ccc(N4CCN(C)CC4)cc3[nH]2)cc1 | – | 1 | – | – | – |
| CN1CCN(c2ccc3nc(-c4ccc(OCCn5cc(CCCc6cn(C[C@H]7O[C@@H](O[C@@H]8[C@@H](O)[C@H](N)C[C@H](N)[C@H]8O[C@H]8O[C@H](CN)[C@@H](O)[C@H](O)[C@H]8N)[C@H](O)[C@@H]7O[C@H]7O[C@@H](CN)[C@@H](O)[C@H](O)[C@H]7N)nn6)nn5)cc4)[nH]c3c2)CC1 | 140 | 4.1 | 507 | – | – |
| CN1CCN(c2ccc3nc(-c4ccc(OCc5cn(CCCCCCn6cc(CCCCc7cn(C[C@H]8O[C@@H](O[C@@H]9[C@@H](O)[C@H](N)C[C@H](N)[C@H]9O[C@H]9O[C@H](CN)[C@@H](O)[C@H](O)[C@H]9N)[C@H](O)[C@@H]8O[C@H]8O[C@@H](CN)[C@@H](O)[C@H](O)[C@H]8N)nn7)nn6)nn5)cc4)[nH]c3c2)CC1 | 200 | 3.8 | 1370 | – | – |
| CN1CCN(c2ccc3nc(-c4ccc(OCc5cn(C[C@H]6O[C@@H](O[C@@H]7[C@@H](O)[C@H](N)C[C@H](N)[C@H]7O[C@H]7O[C@H](CN)[C@@H](O)[C@H](O)[C@H]7N)[C@H](O)[C@@H]6O[C@H]6O[C@@H](CN)[C@@H](O)[C@H](O)[C@H]6N)nn5)cc4)[nH]c3c2)CC1 | 33 | 5.6 | 272 | 768 | Active |
